In ChEMBL document CHEMBL1800018, “Discovery of a series of imidazo[4,5-b]pyridines with dual activity at angiotensin II type 1 receptor and peroxisome proliferator-activated receptor-γ” (J Med Chem, 2011):
Activity calls are given as the source filed them. The rule behind the calls is not given here.

Legend:
[1] = target: T1, Type-1 angiotensin II receptor (Homo sapiens, UniProt P30556); assay: Displacement of [125I]Tyr4-Sar1,Ile8-Angiotensin II from human Angiotensin 1 receptor after 60 mins by scintillation counting
T1 sequence (P30556 whole entry): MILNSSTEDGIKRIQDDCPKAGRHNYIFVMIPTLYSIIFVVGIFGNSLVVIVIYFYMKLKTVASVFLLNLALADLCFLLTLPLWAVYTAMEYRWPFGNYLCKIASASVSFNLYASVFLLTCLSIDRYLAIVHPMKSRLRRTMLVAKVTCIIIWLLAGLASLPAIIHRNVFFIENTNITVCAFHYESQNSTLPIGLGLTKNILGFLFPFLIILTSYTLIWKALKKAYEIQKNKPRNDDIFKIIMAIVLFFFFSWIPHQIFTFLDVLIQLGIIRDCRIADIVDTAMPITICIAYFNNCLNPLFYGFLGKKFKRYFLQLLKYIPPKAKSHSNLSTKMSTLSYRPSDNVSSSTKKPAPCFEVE

[2] = target: T2, Peroxisome proliferator-activated receptor gamma (Homo sapiens, UniProt P37231); assay: Partial agonist activity at human PPARgamma-LBD/Gal4 DNA binding domain by transactivation assay
T2 sequence (P37231 whole entry): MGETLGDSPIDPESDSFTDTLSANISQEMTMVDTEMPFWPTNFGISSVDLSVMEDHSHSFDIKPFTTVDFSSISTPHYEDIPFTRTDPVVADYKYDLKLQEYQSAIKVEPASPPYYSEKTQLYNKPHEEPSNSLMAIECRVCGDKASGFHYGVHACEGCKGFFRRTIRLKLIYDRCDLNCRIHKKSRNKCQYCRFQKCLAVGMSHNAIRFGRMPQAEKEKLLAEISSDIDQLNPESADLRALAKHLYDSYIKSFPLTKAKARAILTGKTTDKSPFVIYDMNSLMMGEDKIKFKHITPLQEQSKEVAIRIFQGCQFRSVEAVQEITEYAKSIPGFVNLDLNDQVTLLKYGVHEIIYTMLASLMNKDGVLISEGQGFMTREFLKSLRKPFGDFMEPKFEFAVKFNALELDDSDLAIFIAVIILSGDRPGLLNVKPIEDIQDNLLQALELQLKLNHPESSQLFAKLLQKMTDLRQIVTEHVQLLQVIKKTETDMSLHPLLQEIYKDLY

Rattus norvegicus [3] = assay: Antidiabetic activity in ZDF rat assessed as adiponectin level at 3 mg/kg, po QD for 40 days (reference value: 11.9+/-1.5 ug/ml); format: functional
Rattus norvegicus [4] = assay: Antidiabetic activity in ZDF rat assessed as body weight gain at 3 mg/kg, po QD for 40 days measured on day 6 (reference value: 133+/-9 g); format: functional, organism-based; parameters: dose 3 mg/kg
Rattus norvegicus [5] = assay: Antidiabetic activity in ZDF rat assessed as blood glucose level at 3 mg/kg, po QD for 40 days (reference value: 771+/-60 mg/dL); format: functional
Rattus norvegicus [6] = assay: Antidiabetic activity in ZDF rat assessed as body weight gain at 3 mg/kg, po QD for 40 days (reference value: 133+/-9 g); format: functional
How it was run: (§1)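 Male ZDF rats, starting at about 6 weeks old, were dosed orally once daily for 40 days in 1.5% CMC/0.2% Tween 20 suspension, n = 8/group. Body weight was followed over the study. Gain was calculated per animal from day 0 to day 40 and compared with vehicle and pioglitazone (3 mg/kg) groups. Data are mean ± SEM.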

Rattus norvegicus [7] = assay: Antidiabetic activity in ZDF rat assessed as triglyceride level at 3 mg/kg, po QD for 40 days (reference value: 618+/-52 mg/dL); format: functional
Rattus norvegicus [8] = assay: Antidiabetic activity in ZDF rat assessed as triglyceride level at 100 mg/kg, po QD for 40 days (reference value: 618+/-52 mg/dL); format: functional
Rattus norvegicus [9] = assay: Antidiabetic activity in ZDF rat assessed as blood glucose level at 100 mg/kg, po QD for 40 days (reference value: 771+/-60 mg/dL); format: functional
Rattus norvegicus [10] = assay: Antidiabetic activity in ZDF rat assessed as body weight gain at 100 mg/kg, po QD for 40 days measured on day 32 (reference value: 133+/-9 g); format: functional, organism-based; parameters: dose 100 mg/kg
Rattus norvegicus [11] = assay: Antidiabetic activity in ZDF rat assessed as body weight gain at 100 mg/kg, po QD for 40 days (reference value: 133+/-9 g); format: functional; how it was run: as §1
Rattus norvegicus [12] = assay: Antidiabetic activity in ZDF rat assessed as adiponectin level at 100 mg/kg, po QD for 40 days (reference value: 11.9+/-1.5 ug/ml); format: functional

Row | SMILES | IC50 [1] [µM] | EC50 [2] [µM] | other results
1 | Cc1cc(C)c2nc(C3CC3)n([C@H]3CCc4cc(-c5ccccc5-c5nnn[nH]5)ccc43)c2n1 | 0.0082 | 0.762 | –
2 | CCCCc1nc2c(C)cc(C)nc2n1C1CCc2cc(-c3ccccc3-c3nn[nH]n3)ccc21 (racemic) | 0.238 | 2.2 | –
3 | CCc1ccc(CCOc2ccc(CC3SC(=O)NC3=O)cc2)nc1 (stereo unspecified) [PIOGLITAZONE] | – | – | Activity (Rattus norvegicus [3]): 30.5 µg/mL; Activity (Rattus norvegicus [4]): Active; Activity (Rattus norvegicus [5]): 118 mg/dL; Activity (Rattus norvegicus [6]): 269 g; Activity (Rattus norvegicus [7]): 316 mg/dL
4 | CCc1nc2c(C)cc(C)nc2n1C1CCc2cc(-c3ccccc3-c3nn[nH]n3)ccc21 (racemic) | 0.096 | 0.574 | –
5 | CCCc1nc2c(C)cc(-c3nc4ccccc4n3C)cc2n1Cc1ccc(-c2ccccc2C(=O)O)cc1 | – | 1.52 | Activity (Rattus norvegicus [8]): 935 mg/dL; Activity (Rattus norvegicus [9]): 510 mg/dL; Activity (Rattus norvegicus [10]): Active; Activity (Rattus norvegicus [11]): 157 g; Activity (Rattus norvegicus [12]): 13.2 µg/mL
6 | CCc1nc2c(C)cc(CC(C)C)nc2n1[C@H]1CCc2cc(-c3ccccc3C(=O)O)ccc21 | 0.0105 | 0.175 | –
7 | CCc1c(C)nc2c(nc(CC)n2[C@H]2CCc3cc(-c4ccccc4-c4nnn[nH]4)ccc32)c1C | 0.0157 | 1.34 | –
8 | CCc1nc2c(C)cc(C)nc2n1Cc1ccc(-c2ccccc2-c2nnn[nH]2)cc1 [L-158809] | – | > 20 | –

Continued, in another order:

Row | IC50 [1] [µM] | EC50 [2] [µM] | SMILES | other results
9 | 0.202 | 1.82 | CCc1nc2c(C)c(C)c(C)nc2n1[C@H]1CCc2cc(-c3ccccc3-c3nnn[nH]3)ccc21 | –
10 | 0.0052 | – | CCc1nc2c(C)cc(Cc3ccccc3)nc2n1[C@H]1CCc2cc(-c3ccccc3-c3nnn[nH]3)ccc21 | –
11 | 0.0068 | 0.494 | CCc1cc(C)c2nc(CC)n([C@H]3CCc4cc(-c5ccccc5-c5nnn[nH]5)ccc43)c2n1 | –
12 | 0.661 | 2.62 | CCc1nc2c(C)cc(C)nc2n1[C@@H]1CCc2cc(-c3ccccc3-c3nnn[nH]3)ccc21 | –
13 | 0.0102 | 0.295 | Cc1cc(C)c2nc(C(C)C)n([C@H]3CCc4cc(-c5ccccc5-c5nnn[nH]5)ccc43)c2n1 | –
14 | 0.748 | 0.165 | CCc1nc2c(CC(C)C)cc(C)nc2n1[C@H]1CCc2cc(-c3ccccc3-c3nnn[nH]3)ccc21 | –
15 | 0.0133 | 1.32 | CCCc1nc2c(C)cc(C)nc2n1[C@H]1CCc2cc(-c3ccccc3-c3nnn[nH]3)ccc21 | –
16 | 0.0035 | 0.089 | Cc1cc(CC(C)C)nc2c1nc(C(C)C)n2[C@H]1CCc2cc(-c3ccccc3-c3nnn[nH]3)ccc21 | –
17 | 0.0076 | 0.591 | CCc1nc2c(C)cc(C)nc2n1[C@H]1CCc2cc(-c3ccccc3-c3nnn[nH]3)ccc21 | –
18 | 0.0169 | 0.264 | CCc1cc(C)c2nc(C(C)C)n([C@H]3CCc4cc(-c5ccccc5-c5nnn[nH]5)ccc43)c2n1 | –
